In ChEMBL document CHEMBL1681736, “Towards more specific O6-methylguanine-DNA methyltransferase (MGMT) inactivators” (Bioorg Med Chem, 2011):

Legend:
[1] = Solubility of the compound in phosphate buffer; assay type: physicochemical
In short: (§1)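 Solubility was assessed while setting up thermal denaturation experiments with salmon sperm DNA (68% A–T base-pair content). Each buffer (phosphate, MES, Tris) was tried alone and also mixed with DMSO or ethanol.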

[2] = Solubility of the compound in MES buffer; assay type: physicochemical; in short: as §1
[3] = Solubility of the compound in Tris buffer; assay type: physicochemical; in short: as §1
[4] = target: T1, Methylated-DNA--protein-cysteine methyltransferase (Homo sapiens, UniProt P16455); test: Inactivation of human O-6-methylguanine-DNA methyltransferase assessed as [3H]methylated protein formation by liquid scintillation counting in presence of [3H]methylated calf thymus DNA
T1 sequence (P16455 whole entry): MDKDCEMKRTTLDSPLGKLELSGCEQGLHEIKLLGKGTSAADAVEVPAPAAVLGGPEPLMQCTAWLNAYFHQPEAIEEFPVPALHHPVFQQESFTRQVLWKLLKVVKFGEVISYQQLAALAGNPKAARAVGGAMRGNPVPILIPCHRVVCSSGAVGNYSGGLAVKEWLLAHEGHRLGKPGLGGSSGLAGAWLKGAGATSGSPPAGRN

| solubility [1] | solubility [2] | solubility [3] | IC50 [4] [µM] | Structure (SMILES) |
| --- | --- | --- | --- | --- |
| Insoluble | Insoluble | Insoluble | – | Nc1ccc(C(=O)c2ccc(Nc3nc(N)nc(OCc4cc(Br)cs4)c3[N+](=O)[O-])cc2)cc1 |
| Insoluble | Insoluble | Insoluble | – | Nc1ccc(Cc2ccc(Nc3nc(N)nc(OCc4cc(Br)cs4)c3[N+](=O)[O-])cc2)cc1 |
| Insoluble | Insoluble | Insoluble | > 600 | Nc1ccc(Oc2ccc(Nc3nc(N)nc(OCc4ccccc4)c3[N+](=O)[O-])cc2)cc1 |
| Insoluble | Insoluble | Insoluble | > 600 | Nc1ccc(C(=O)c2ccc(Nc3nc(N)nc(OCc4ccccc4)c3[N+](=O)[O-])cc2)cc1 |
| Insoluble | Insoluble | Insoluble | – | Nc1ccc(Cc2ccc(Nc3nc(N)nc(OCc4ccccc4)c3[N+](=O)[O-])cc2)cc1 |
| Insoluble | Insoluble | Insoluble | – | Nc1ccc(Oc2ccc(Nc3nc(N)nc(OCc4cc(Br)cs4)c3[N+](=O)[O-])cc2)cc1 |
| – | – | – | 0.003 | Nc1nc(OCc2cc(Br)cs2)c2[nH]cnc2n1 [LOMEGUATRIB] |
| Insoluble | Insoluble | Insoluble | – | Nc1ccc(Nc2ccc(Nc3nc(N)nc(OCc4cc(Br)cs4)c3[N+](=O)[O-])cc2)cc1 |
| Insoluble | Insoluble | Insoluble | – | Nc1ccc(Nc2ccc(Nc3nc(N)nc(OCc4ccccc4)c3[N+](=O)[O-])cc2)cc1 |
